# Experimental data reported in ChEMBL document CHEMBL4190362, “Synthesis, biological evaluation and quantitative structure-active relationships of 1,3-thiazolidin-4-one derivatives. A promising chemical scaffold endowed with high antifungal potency and low cytotoxicity” (Eur J Med Chem, 2017).
# How the values were obtained:
# Staphylococcus aureus = experiment: Antibacterial activity against Staphylococcus aureus assessed as inhibition of microbial growth incubated for 18 to 22 hrs by broth microdilution method; type: functional
# Method in brief: (§1)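 Broth microdilution in Mueller-Hinton II broth following NCCLS recommendations; compounds dissolved in DMSO.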
# Staphylococcus warneri = experiment: Antibacterial activity against Staphylococcus warneri assessed as inhibition of microbial growth incubated for 18 to 22 hrs by broth microdilution method; type: functional; method in brief: as §1
# Enterococcus faecalis = experiment: Antibacterial activity against Streptococcus faecalis assessed as inhibition of microbial growth incubated for 18 to 22 hrs by broth microdilution method; type: functional; method in brief: as §1
# Escherichia coli = experiment: Antibacterial activity against Escherichia coli assessed as inhibition of microbial growth incubated for 18 to 22 hrs by broth microdilution method; type: functional; method in brief: as §1
# Proteus mirabilis = experiment: Antibacterial activity against Proteus mirabilis assessed as inhibition of microbial growth incubated for 18 to 22 hrs by broth microdilution method; type: functional; method in brief: as §1
# Enterobacter = experiment: Antibacterial activity against Enterobacter spp. assessed as inhibition of microbial growth incubated for 18 to 22 hrs by broth microdilution method; type: functional; method in brief: as §1
# Klebsiella oxytoca = experiment: Antibacterial activity against Klebsiella oxytoca assessed as inhibition of microbial growth incubated for 18 to 22 hrs by broth microdilution method; type: functional; method in brief: as §1
# Candida albicans = experiment: Antifungal activity against Candida albicans clinical isolates assessed as inhibition of microbial growth incubated for 24 hrs by broth microdilution method; type: functional
# Method in brief: (§2)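 Twenty-two clinical Candida isolates (8 C. albicans, 4 C. glabrata, 3 C. tropicalis, 3 C. krusei, 2 C. parapsilosis, 2 C. sake) were identified by colony morphology and biochemistry and subcultured at 35 °C for purity. Compounds were dissolved in DMSO and tested by broth microdilution in Sabouraud dextrose broth per NCCLS/CLSI/EUCAST guidance. Values are geometric mean MIC per species (µg/mL).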
# Nakaseomyces glabratus = experiment: Antifungal activity against Candida glabrata clinical isolates assessed as inhibition of microbial growth incubated for 24 hrs by broth microdilution method; type: functional; method in brief: as §2
# Candida tropicalis = experiment: Antifungal activity against Candida tropicalis clinical isolates assessed as inhibition of microbial growth incubated for 24 hrs by broth microdilution method; type: functional; method in brief: as §2
# Pichia kudriavzevii = experiment: Antifungal activity against Candida krusei clinical isolates assessed as inhibition of microbial growth incubated for 24 hrs by broth microdilution method; type: functional; method in brief: as §2
# Candida parapsilosis = experiment: Antifungal activity against Candida parapsilosis clinical isolates assessed as inhibition of microbial growth incubated for 24 hrs by broth microdilution method; type: functional; settings: Lodderomyces parapsilosis; method in brief: as §2
# [Candida] sake = Antifungal activity against Candida sake clinical isolates assessed as inhibition of microbial growth incubated for 24 hrs by broth microdilution method; type: functional; settings: Fermentozyma sake; method in brief: as §2
# [1] = system: Streptococcus alpha-hemolyticus (Streptococcus sp.); experiment: Antibacterial activity against Streptococcus Streptococcus alpha hemolyticus assessed as inhibition of microbial growth incubated for 18 to 22 hrs by broth microdilution method
SMILES,MIC (Staphylococcus aureus),MIC (Staphylococcus warneri),MIC (Enterococcus faecalis),MIC (Escherichia coli),MIC (Proteus mirabilis),MIC (Enterobacter),MIC (Klebsiella oxytoca),MIC (Candida albicans),MIC (Nakaseomyces glabratus),MIC (Candida tropicalis),MIC (Pichia kudriavzevii),MIC (Candida parapsilosis),MIC ([Candida] sake),MIC [1]
CC/C(C)=N\N=C1/NC(=O)CS1,≥ 256 µg/mL,≥ 256 µg/mL,≥ 256 µg/mL,≥ 256 µg/mL,≥ 256 µg/mL,≥ 256 µg/mL,≥ 256 µg/mL,8 µg/mL,2 µg/mL,2 µg/mL,2 µg/mL,2 µg/mL,2 µg/mL,≥ 256 µg/mL
CC(C)=C/C(C)=N\N=C1/NC(=O)CS1,≥ 256 µg/mL,≥ 256 µg/mL,≥ 256 µg/mL,≥ 256 µg/mL,≥ 256 µg/mL,≥ 256 µg/mL,≥ 256 µg/mL,2 µg/mL,2 µg/mL,8 µg/mL,2 µg/mL,2 µg/mL,4 µg/mL,≥ 256 µg/mL
C=CCC/C(C)=N\N=C1/NC(=O)CS1,≥ 256 µg/mL,≥ 256 µg/mL,≥ 256 µg/mL,≥ 256 µg/mL,≥ 256 µg/mL,≥ 256 µg/mL,≥ 256 µg/mL,2 µg/mL,2 µg/mL,2 µg/mL,2 µg/mL,2 µg/mL,4 µg/mL,≥ 256 µg/mL
C/C(CC(C)C)=N/N=C1\NC(=O)CS1,≥ 256 µg/mL,≥ 256 µg/mL,≥ 256 µg/mL,≥ 256 µg/mL,≥ 256 µg/mL,≥ 256 µg/mL,≥ 256 µg/mL,2 µg/mL,2 µg/mL,2 µg/mL,2 µg/mL,2 µg/mL,2 µg/mL,≥ 256 µg/mL
CCCCCC/C(C)=N\N=C1/NC(=O)CS1,≥ 256 µg/mL,≥ 256 µg/mL,≥ 256 µg/mL,≥ 256 µg/mL,≥ 256 µg/mL,≥ 256 µg/mL,≥ 256 µg/mL,2 µg/mL,2 µg/mL,2 µg/mL,16 µg/mL,16 µg/mL,16 µg/mL,≥ 256 µg/mL
CC1CCC/C(=N/N=C2\NC(=O)CS2)C1 (centres undefined),≥ 256 µg/mL,≥ 256 µg/mL,≥ 256 µg/mL,≥ 256 µg/mL,≥ 256 µg/mL,≥ 256 µg/mL,≥ 256 µg/mL,8 µg/mL,8 µg/mL,8 µg/mL,2 µg/mL,2 µg/mL,2 µg/mL,≥ 256 µg/mL
C/C(=N/N=C1/SCC(=O)N1Cc1ccccc1)c1cccc2ccccc12,≥ 256 µg/mL,≥ 256 µg/mL,≥ 256 µg/mL,≥ 256 µg/mL,≥ 256 µg/mL,≥ 256 µg/mL,≥ 256 µg/mL,4 µg/mL,4 µg/mL,32 µg/mL,16 µg/mL,16 µg/mL,4 µg/mL,
C/C(=N/N=C1/SCC(=O)N1Cc1ccccc1)c1ccc2ccccc2c1,≥ 256 µg/mL,≥ 256 µg/mL,≥ 256 µg/mL,≥ 256 µg/mL,≥ 256 µg/mL,≥ 256 µg/mL,≥ 256 µg/mL,8 µg/mL,16 µg/mL,256 µg/mL,16 µg/mL,16 µg/mL,16 µg/mL,
CC(=O)c1ccc(/C(C)=N\N=C2\SCC(=O)N2Cc2ccccc2)cc1,≥ 256 µg/mL,≥ 256 µg/mL,≥ 256 µg/mL,≥ 256 µg/mL,≥ 256 µg/mL,≥ 256 µg/mL,≥ 256 µg/mL,8 µg/mL,2 µg/mL,32 µg/mL,8 µg/mL,32 µg/mL,8 µg/mL,
C/C(=N/N=C1/SCC(=O)N1Cc1ccccc1)c1ccc(/C(C)=N\N=C2\SCC(=O)N2Cc2ccccc2)cc1,≥ 256 µg/mL,≥ 256 µg/mL,≥ 256 µg/mL,≥ 256 µg/mL,≥ 256 µg/mL,≥ 256 µg/mL,≥ 256 µg/mL,8 µg/mL,2 µg/mL,32 µg/mL,8 µg/mL,32 µg/mL,8 µg/mL,
O=C1CS/C(=N/N=C\c2c[nH]c3ccccc23)N1Cc1ccccc1,≥ 256 µg/mL,≥ 256 µg/mL,≥ 256 µg/mL,≥ 256 µg/mL,≥ 256 µg/mL,≥ 256 µg/mL,≥ 256 µg/mL,256 µg/mL,16 µg/mL,256 µg/mL,2 µg/mL,16 µg/mL,16 µg/mL,
O=C1CS/C(=N/N=C\c2ccc3c(c2)OCO3)N1Cc1ccccc1,≥ 256 µg/mL,≥ 256 µg/mL,≥ 256 µg/mL,≥ 256 µg/mL,≥ 256 µg/mL,≥ 256 µg/mL,≥ 256 µg/mL,8 µg/mL,8 µg/mL,8 µg/mL,8 µg/mL,8 µg/mL,8 µg/mL,
O=C1CS/C(=N/N=C\c2cccc3ccccc23)N1Cc1ccccc1,≥ 256 µg/mL,≥ 256 µg/mL,≥ 256 µg/mL,≥ 256 µg/mL,≥ 256 µg/mL,≥ 256 µg/mL,≥ 256 µg/mL,8 µg/mL,8 µg/mL,16 µg/mL,16 µg/mL,16 µg/mL,16 µg/mL,
CCC/C(CC)=N\N=C1/NC(=O)CS1,≥ 256 µg/mL,≥ 256 µg/mL,≥ 256 µg/mL,≥ 256 µg/mL,≥ 256 µg/mL,≥ 256 µg/mL,≥ 256 µg/mL,2 µg/mL,2 µg/mL,16 µg/mL,2 µg/mL,4 µg/mL,2 µg/mL,≥ 256 µg/mL
C/C(=N/N=C1/SCC(=O)N1Cc1ccccc1)c1ccc2ccc3ccccc3c2c1,≥ 256 µg/mL,≥ 256 µg/mL,≥ 256 µg/mL,≥ 256 µg/mL,≥ 256 µg/mL,≥ 256 µg/mL,≥ 256 µg/mL,2 µg/mL,2 µg/mL,2 µg/mL,4 µg/mL,2 µg/mL,8 µg/mL,
C/C(=N/N=C1/SCC(=O)N1Cc1ccccc1)c1c[nH]c2ccccc12,≥ 256 µg/mL,≥ 256 µg/mL,≥ 256 µg/mL,≥ 256 µg/mL,≥ 256 µg/mL,≥ 256 µg/mL,≥ 256 µg/mL,8 µg/mL,4 µg/mL,16 µg/mL,4 µg/mL,32 µg/mL,8 µg/mL,
C/C(=N\N=C1\SCC(=O)N1Cc1ccccc1)c1cc2ccccc2o1,≥ 256 µg/mL,≥ 256 µg/mL,≥ 256 µg/mL,≥ 256 µg/mL,≥ 256 µg/mL,≥ 256 µg/mL,≥ 256 µg/mL,4 µg/mL,4 µg/mL,32 µg/mL,16 µg/mL,32 µg/mL,4 µg/mL,
C/C(=N/N=C1\NC(=O)CS1)C1CC1,≥ 256 µg/mL,≥ 256 µg/mL,≥ 256 µg/mL,≥ 256 µg/mL,≥ 256 µg/mL,≥ 256 µg/mL,≥ 256 µg/mL,2 µg/mL,2 µg/mL,32 µg/mL,2 µg/mL,4 µg/mL,2 µg/mL,≥ 256 µg/mL
C/C(=N/N=C1/SCC(=O)N1Cc1ccccc1)c1ccc2c(c1)OCCO2,≥ 256 µg/mL,≥ 256 µg/mL,≥ 256 µg/mL,≥ 256 µg/mL,≥ 256 µg/mL,≥ 256 µg/mL,≥ 256 µg/mL,2 µg/mL,8 µg/mL,2 µg/mL,4 µg/mL,2 µg/mL,8 µg/mL,
C/C(=N/N=C1/SCC(=O)N1Cc1ccccc1)c1cc2ccccc2oc1=O,≥ 256 µg/mL,≥ 256 µg/mL,≥ 256 µg/mL,≥ 256 µg/mL,≥ 256 µg/mL,≥ 256 µg/mL,≥ 256 µg/mL,256 µg/mL,32 µg/mL,256 µg/mL,128 µg/mL,128 µg/mL,128 µg/mL,
CCCC/C(C)=N\N=C1/NC(=O)CS1,≥ 256 µg/mL,≥ 256 µg/mL,≥ 256 µg/mL,≥ 256 µg/mL,≥ 256 µg/mL,≥ 256 µg/mL,≥ 256 µg/mL,2 µg/mL,2 µg/mL,32 µg/mL,2 µg/mL,4 µg/mL,2 µg/mL,≥ 256 µg/mL
O=C1CSC(NN=C2CCCCC2)=N1,≥ 256 µg/mL,≥ 256 µg/mL,≥ 256 µg/mL,≥ 256 µg/mL,≥ 256 µg/mL,≥ 256 µg/mL,≥ 256 µg/mL,64 µg/mL,64 µg/mL,64 µg/mL,256 µg/mL,256 µg/mL,256 µg/mL,≥ 256 µg/mL
CC(C)(O/N=C(\C(=O)N[C@@H]1C(=O)N2C(C(=O)[O-])=C(C[n+]3ccccc3)CS[C@H]12)c1csc(N)n1)C(=O)O [CEFTAZIDIME],8 µg/mL,8 µg/mL,8 µg/mL,8 µg/mL,8 µg/mL,8 µg/mL,8 µg/mL,,,,,,,8 µg/mL
